Published values pooled from the literature.
Protocols differ between the studies behind these lines.
P2RX7: P2X purinoceptor 7 (P2RX7, Homo sapiens, UniProt Q99572)
MMP1: Interstitial collagenase (MMP1, Homo sapiens, UniProt P03956)
Ptgs2: Prostaglandin G/H synthase 2 (Ptgs2, Mus musculus, UniProt Q05769)
gag-pol integrase: Gag-Pol polyprotein, integrase (gag-pol, Human immunodeficiency virus 1, UniProt P12497)
IDE: Insulin-degrading enzyme (IDE, Homo sapiens, UniProt P14735)
JAK3: Tyrosine-protein kinase JAK3 (JAK3, Homo sapiens, UniProt P52333)
MET: Hepatocyte growth factor receptor (MET, Homo sapiens, UniProt P08581)
CSF1R: Macrophage colony-stimulating factor 1 receptor (CSF1R, Homo sapiens, UniProt P07333)
HDAC3: Histone deacetylase 3 (HDAC3, Homo sapiens, UniProt O15379)

O=C(Nc1ccccc1OS(=O)(=O)c1cccs1)c1ccc2ncccc2c1 has an IC50 of 2480 nM (P2RX7; calcium signal, antagonist).
With NC(=O)NCCC[C@@H](NS(=O)(=O)c1ccc(OCc2cc(Br)cc(Br)c2)cc1)C(=O)NO the IC50 was over 500000 nM (MMP1; enzyme activity, inhibitor, fluorescence).
For CCOC(=O)CC1=C/C(=C\c2ccc(-c3ccccc3)cc2)c2ccc(F)cc21, the IC50 was about 10000 nM (Ptgs2; enzyme activity, inhibitor).
Cc1nc2ccc(Br)cc2c(-c2ccc(Cl)cc2)c1C(OC(C)(C)C)C(=O)O (stereo not shown) has an IC50 of 120 nM (gag-pol integrase; enzyme activity, inhibitor, TR-FRET).
CC(C)OC(=O)[C@H](Cc1c[nH]cn1)NC(=O)CN(CC(=O)O)Cc1ccccc1 has an IC50 of 300 nM (IDE; enzyme activity, inhibitor, fluorescence).
For COc1cccc(F)c1Cn1cnc(-c2ccc(F)cc2)c1-c1ccncc1, the IC50 was 1230 nM (TGF-beta receptor type-1 (TGFBR1, Homo sapiens, UniProt P36897); cell-free assay, TR-FRET).
The IC50 of COc1ccc2c(Oc3ccc4c(C(=O)Nc5ccccc5N)cccc4c3)ccnc2c1 is reported as over 500 nM (JAK3; enzyme activity, inhibitor).
For COc1ccc(S(=O)(=O)N2Cc3cc(O)c(O)cc3CC2C(=O)NO)cc1 (stereo not shown), the IC50 was 10000 nM (MMP1; enzyme activity, inhibitor).
For O=C(Nc1ccn(Cc2ccc(O)cc2C(F)(F)F)n1)c1c(F)cccc1F, the IC50 was over 10000 nM (Potassium voltage-gated channel subfamily A member 5 (KCNA5, Homo sapiens, UniProt P22460); ion current, inhibitor).
O=C(O)[C@H](Cc1ccccc1)NC(=O)C1(c2ccccc2)CCN(S(=O)(=O)c2ccccc2)CC1 gave an IC50 of 189000 nM (gag-pol integrase; enzyme activity, inhibitor, TR-FRET).
The IC50 of CC(C(=O)O)c1cccc(C(=O)c2ccccc2)c1 (stereo not shown) is reported as 720 nM (Ptgs2; enzyme activity, inhibitor).
For Cc1cnc(-c2ccc(-c3ccc(NC(=O)Nc4c(F)cc(F)cc4F)cc3F)c3c2C(=O)NC3)[nH]1, the IC50 was 2.1 nM (Serine/threonine-protein kinase 4 (STK4, Homo sapiens, UniProt Q13043); enzyme activity, inhibitor).
With CNC(=O)c1cc2c(Oc3ccc(NC(=O)C4(C(=O)Nc5ccc(F)cc5)CC4)cc3)ccnc2cc1OC the IC50 was 4 nM (Hepatocyte growth factor receptor (MET, Homo sapiens, UniProt P08581, D1228H); enzyme activity, inhibitor, radiometric).
Cc1ccc(/C=C2\C=C(CC(=O)O)c3cc(F)ccc32)cc1 has an IC50 of about 26000 nM (Ptgs2; enzyme activity, inhibitor).
CN1CCN(c2ccc(Nc3ncc4cc(C#N)c(=O)n(C5CCCC5)c4n3)cc2)CC1 has an IC50 of 399 nM (Serine/threonine-protein kinase Nek9 (NEK9, Homo sapiens, UniProt Q8TD19); enzyme activity, inhibitor).
With O=C(O)C1=CC(=C(c2ccc(O)c(C(=O)O)c2)c2ccc(O)c(C(=O)O)c2)C=CC1=O the IC50 was 1340 nM (Lysosomal acid lipase/cholesteryl ester hydrolase (LIPA, Homo sapiens, UniProt P38571); enzyme activity, inhibitor).
The IC50 of CC(C)n1nc(-c2ccc3c(c2)sc2ccccc23)c2c(N)ncnc21 is reported as over 3000 nM (Calmodulin-domain protein kinase 1, putative (Cryptosporidium parvum, UniProt A3FQ16); enzyme activity, inhibitor).
Cc1cc(Oc2ccc(NC(=O)c3cc(-c4cccs4)no3)cc2F)c2nncn2n1 has an IC50 of 540 nM (MET; enzyme activity, inhibitor, mobility shift).
C[C@H]1C[C@@H](N2C(=N)N[C@](C)(c3cccc(Nc4ccc(C5CC5)nc4)c3Cl)CC2=O)CCO1 has an IC50 of 8000 nM (Sodium channel protein type 10 subunit alpha (SCN10A, Homo sapiens, UniProt Q9Y5Y9); ion current, inhibitor, patch clamp).
NC(=O)c1ccc[n+]([C@@H]2O[C@H](COP(=O)([O-])OP(=O)(O)OC[C@H]3O[C@@H](n4cnc5c(N)ncnc54)[C@H](O)[C@@H]3O)[C@@H](O)[C@H]2O)c1 gave an IC50 of 5000 nM (Protein mono-ADP-ribosyltransferase PARP3 (PARP3, Homo sapiens, UniProt Q9Y6F1); enzyme activity, inhibitor).
With Cc1noc([C@H](Cc2c[nH]cn2)NC(=O)CN(CCCc2ccccc2)CC(=O)O)n1 the IC50 was 500 nM (IDE; enzyme activity, inhibitor, fluorescence).
With CCCN(CCC)S(=O)(=O)c1ccc(-c2n[nH]c(=S)o2)cc1 the IC50 was 6110 nM (P2RX7; calcium signal, antagonist).
For Cc1ccc(C(=O)Nc2ccc(Oc3cc4cnn(C)c4cc3-c3cn[nH]c3)c(F)c2)c(=O)n1-c1ccc(F)cc1, the IC50 was 300 nM (CSF1R; phosphorylation in cells, inhibitor, western blot).
O=C(Nc1cc(-c2ccc(Cl)cc2)[nH]n1)c1cccnc1 has an IC50 of 2400 nM (crk3 (Leishmania mexicana, UniProt O15851); enzyme activity, inhibitor, radiometric).
With O=C(Nc1ccccc1OS(=O)(=O)c1ccc(F)cc1)c1ccc2ncccc2c1 the IC50 was 624 nM (P2RX7; calcium signal, antagonist).
The IC50 of CC(C)C[C@H](NC(=O)[C@H](Cc1ccccc1)NC(=O)[C@H](Cc1ccc(O)cc1)NC(=O)CNC(=O)[C@H](CCCNC(=N)N)NC(=O)[C@H](CO)NC(=O)[C@H](CCC(N)=O)NC(=O)[C@H](CO)NC(=O)[C@H](C)NC(=O)[C@H](Cc1ccccc1)NC(=O)[C@@H]1CCCN1C(=O)[C@H](CO)NC(=O)[C@H](CCC(N)=O)NC(=O)[C@H](Cc1ccccc1)NC(=O)[C@H](CCC(=O)O)NC(=O)[C@H](CCC(=O)O)NC(=O)[C@H](CC(=O)O)NC(=O)[C@@H](NC(=O)[C@H](CCCNC(=N)N)NC(=O)[C@@H](N)Cc1ccccc1)C(C)C)C(=O)N[C@@H](Cc1ccccc1)C(=O)N[C@@H](CCCNC(=N)N)C(=O)N1CCC[C@H]1C(=O)N[C@@H](CCCNC(=N)N)C(=O)N[C@@H](CC(N)=O)C(N)=O is reported as 0.219 nM (Neuromedin-U receptor 2 (NMUR2, Homo sapiens, UniProt Q9GZQ4); ligand displacement, radioligand).
The IC50 of CNCCCC(c1ccccc1)(c1ccccc1)c1ccccc1 is reported as 386 nM (Kinesin-like protein KIF11 (KIF11, Homo sapiens, UniProt P52732); ATPase activity, inhibitor).
COC(=O)[C@H](Cc1c[nH]cn1)NC(=O)CN(CC(=O)O)Cc1ccc(C(C)(C)C)cc1 has an IC50 of 2900 nM (IDE; enzyme activity, inhibitor, fluorescence).
CC(C)C[C@H]1CC(=O)N[C@@H](C)C(=O)N[C@@H](CCCCCC(=O)O)C(=O)N[C@@H](Cc2c[nH]c3ccccc23)C(=O)N1 gave an IC50 of 600 nM (HDAC3; enzyme activity, inhibitor).
The IC50 of CN(C)C(=O)[C@H](Cc1c[nH]cn1)NC(=O)CN(CC(=O)O)Cc1ccccc1 is reported as 6900 nM (IDE; enzyme activity, inhibitor, fluorescence).
Cc1cc(Oc2ccc(NC(=O)c3sc(-c4ccncc4)nc3C)cc2F)c2nncn2n1 has an IC50 of 650 nM (MET; enzyme activity, inhibitor, mobility shift).
CC[C@H](C)[C@H](NC(C)=O)C(=O)N[C@@H](CCC(=O)O)C(=O)N[C@H](C(=O)N[C@H](C=O)CC(=O)O)[C@@H](C)O gave an IC50 of 21.7 nM (Caspase-9 (CASP9, Homo sapiens, UniProt P55211); enzyme activity, inhibitor).
For O=C(Nc1ccccc1OS(=O)(=O)c1ccc([N+](=O)[O-])cc1)c1ccc2ncccc2c1, the IC50 was 1810 nM (P2RX7; calcium signal, antagonist).
With Cc1cc(Oc2ccc(NC(=O)c3sc(-c4ccccn4)nc3C)cc2F)c2nncn2n1 the IC50 was 900 nM (MET; enzyme activity, inhibitor, mobility shift).
With FC(F)(F)c1cccc(-c2nnc(S)o2)c1 the IC50 was 1500 nM (P2RX7; calcium signal, antagonist).
CC/C=C\C/C=C\C/C=C\C/C=C\C/C=C\CCCC(=O)O gave an IC50 of 35000 nM (POLE (Homo sapiens, UniProt Q07864); enzyme activity, inhibitor).
NC(=O)[C@H](Cc1c[nH]cn1)NC(=O)CN(CC(=O)O)Cc1ccccc1 has an IC50 of 1400 nM (IDE; enzyme activity, inhibitor, fluorescence).
With CCCC[C@H](NC(=O)C1CN(C)C1)c1ncc(-c2cc3ccccc3nc2OC)[nH]1 the IC50 was 16 nM (HDAC3; enzyme activity, inhibitor).
COC(=O)[C@H](Cc1c[nH]cn1)NC(=O)CN(CC(=O)O)Cc1ccc(C(F)(F)F)cc1 has an IC50 of 2000 nM (IDE; enzyme activity, inhibitor, fluorescence).
With CC(C)(C)n1nc(-c2ccc3nc(OC4CC4)ccc3c2)c(C(N)=O)c1N the IC50 was over 10000 nM (JAK3; cell-free assay).
With O=C(O)CN(CC(=O)N[C@@H](Cc1c[nH]cn1)C(=O)NCc1ccccc1)Cc1ccccc1 the IC50 was 1400 nM (IDE; enzyme activity, inhibitor, fluorescence).
For O=C(O)[C@H](Cc1ccc2ccccc2c1)NC(=O)C1(c2ccc3ccccc3c2)CCN(S(=O)(=O)c2ccccc2)CC1, the IC50 was 54700 nM (gag-pol integrase; enzyme activity, inhibitor, TR-FRET).
The IC50 of CCn1ncc2c1-c1cnc(N)c(c1)O[C@H](C)c1cc(F)ccc1-c1nn(C)nc1C2 is reported as 489 nM (CSF1R; enzyme activity, inhibitor, radiometric).
For O=C(Nc1ccccc1)c1cc([N+](=O)[O-])ccc1Cl, the IC50 was 26 nM (Peroxisome proliferator-activated receptor alpha (PPARA, Homo sapiens, UniProt Q07869); ligand displacement, TR-FRET).
For CC(C)(C)OC(=O)[C@H](Cc1c[nH]cn1)NC(=O)CN(CC(=O)O)Cc1ccccc1, the IC50 was 800 nM (IDE; enzyme activity, inhibitor, fluorescence).
The IC50 of CCOc1ccc2c(-c3cc(C)nc(Nc4cc(OC)cc(C(F)(F)F)c4)n3)cnn2n1 is reported as over 10000 nM (Homeodomain-interacting protein kinase 1 (HIPK1, Homo sapiens, UniProt Q86Z02); enzyme activity, inhibitor).
